Data as given in ChEMBL document CHEMBL1177807, “Structure-based optimization of potent PDK1 inhibitors” (Bioorg Med Chem Lett, 2010).
The source made the active and inactive calls. No cut-off for these calls is given here.

Key:
MCF7 = assay: Cytotoxicity against human MCF7 cells after 72 hrs by Cell titer-glo assay; assay type: functional
How it was run: (§1)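 A2780 cells were grown in RPMI-1640 and MCF7 cells in MEM, each with heat-inactivated 10% fetal calf serum. Cells were seeded at 2500–5000 cells/well, treated with compound after 24 h, and incubated 72 h at 37 °C under 5% CO₂. Lysed-well ATP content, read by thermostable firefly luciferase, measured viable cells. IC₅₀ came from percent growth versus untreated control.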

A2780 = assay: Cytotoxicity against human A2780 cells after 72 hrs by Cell titer-glo assay; assay type: functional; how it was run: as §1
[1] = target: Cyclin-dependent kinase 2 (Homo sapiens, UniProt P24941); assay: Inhibition of CDK2
[2] = target: T1, 3-phosphoinositide-dependent protein kinase 1 (Homo sapiens, UniProt O15530); assay: (§2) Inhibition of PDK1
T1 sequence (O15530 whole entry): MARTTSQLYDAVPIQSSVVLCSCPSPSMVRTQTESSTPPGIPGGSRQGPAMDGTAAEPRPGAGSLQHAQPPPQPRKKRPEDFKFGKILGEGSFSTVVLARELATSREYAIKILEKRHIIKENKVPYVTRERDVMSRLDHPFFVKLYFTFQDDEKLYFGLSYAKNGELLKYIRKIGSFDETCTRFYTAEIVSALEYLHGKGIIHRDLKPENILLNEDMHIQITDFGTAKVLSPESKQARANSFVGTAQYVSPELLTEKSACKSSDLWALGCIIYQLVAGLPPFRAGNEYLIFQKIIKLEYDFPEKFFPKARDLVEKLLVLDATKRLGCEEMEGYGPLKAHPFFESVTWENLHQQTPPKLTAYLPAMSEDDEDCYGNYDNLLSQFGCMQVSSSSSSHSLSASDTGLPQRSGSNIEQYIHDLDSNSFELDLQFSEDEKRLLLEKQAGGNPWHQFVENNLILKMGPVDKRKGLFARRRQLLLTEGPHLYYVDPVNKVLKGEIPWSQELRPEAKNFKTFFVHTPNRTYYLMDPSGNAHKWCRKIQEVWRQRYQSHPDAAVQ

[3] = target: Aurora kinase B (Homo sapiens) (UniProt Q96GD4); assay: Inhibition of aurora B at 100 nM
Chain of Aurora kinase B (Homo sapiens) (Q96GD4 whole entry): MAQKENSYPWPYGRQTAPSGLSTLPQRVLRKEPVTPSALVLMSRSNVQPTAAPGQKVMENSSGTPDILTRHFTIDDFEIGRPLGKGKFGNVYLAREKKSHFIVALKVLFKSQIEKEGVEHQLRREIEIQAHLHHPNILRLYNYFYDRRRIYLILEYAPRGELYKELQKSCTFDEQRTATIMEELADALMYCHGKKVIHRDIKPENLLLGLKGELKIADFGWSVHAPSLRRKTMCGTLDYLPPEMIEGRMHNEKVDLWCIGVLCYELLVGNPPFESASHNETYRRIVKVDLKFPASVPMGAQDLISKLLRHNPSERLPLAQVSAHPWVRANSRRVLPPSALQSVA

[4] = target: T2, Aurora kinase A (Homo sapiens) (UniProt O14965); assay: Inhibition of aurora A at 40 nM
T2 sequence (whole entry): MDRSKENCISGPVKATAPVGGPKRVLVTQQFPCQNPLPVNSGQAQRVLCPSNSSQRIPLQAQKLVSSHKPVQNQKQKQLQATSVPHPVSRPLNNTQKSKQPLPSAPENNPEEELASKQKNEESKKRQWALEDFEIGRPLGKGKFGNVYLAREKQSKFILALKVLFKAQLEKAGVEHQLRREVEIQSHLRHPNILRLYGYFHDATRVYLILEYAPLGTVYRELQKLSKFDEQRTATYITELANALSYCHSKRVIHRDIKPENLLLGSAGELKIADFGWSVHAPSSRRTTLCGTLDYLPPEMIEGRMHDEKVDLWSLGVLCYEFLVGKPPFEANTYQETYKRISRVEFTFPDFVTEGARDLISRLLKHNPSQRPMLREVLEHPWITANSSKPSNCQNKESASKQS

[5] = target: T3, 3-phosphoinositide-dependent protein kinase 1 (Homo sapiens) (UniProt O15530); assay: as §2
T3 sequence (whole entry): T1 sequence (O15530 whole entry)

Row | SMILES | Activity (MCF7) | Activity (A2780) | IC50 [1] | IC50 [2] | inhibition [3] | inhibition [4] | IC50 [5]
1 | NC(=O)c1nn(CC2CCNCC2)c2c1CCc1cnc(Nc3ccccc3)nc1-2 | 1.36 µM | 0.51 µM | 12 nM |  |  |  | 
2 | Cc1cc(CNC(=O)c2nn(CCCN)c3c2CCc2cnc(Nc4cccc(CC(=O)N(C)C)c4)nc2-3)ccn1 [NERVIANO] | >10 µM | 5.9 µM | 500 nM | 85 nM | Active | Active | 
3 | Cc1cc(CNC(=O)c2nn(C)c3c2CCc2cnc(Nc4ccc(N5CCN(C)CC5)cc4)nc2-3)ccn1 | 4.91 µM | 0.17 µM | 319 nM |  |  |  | 713 nM
4 | NC(=O)Cn1nc(C(N)=O)c2c1-c1nc(Nc3ccccc3)ncc1CC2 | 6 µM | 2.71 µM | 10 nM | 2740 nM |  |  | 
5 | NCCCn1nc(C(N)=O)c2c1-c1nc(Nc3ccccc3)ncc1CC2 | 0.14 µM | 0.12 µM | 1 nM | 36 nM |  |  | 
